{"source": "ChEMBL document CHEMBL1127317", "about": "(J Med Chem, 1994)", "type_in_all_cases": "ADME", "key": {"[1]": {"assay": "The half-life for cyclization reaction at pH 2.4", "how_it_was_run": "(§1)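 Amines generated from the 2-nitroaryl amides, incubated at 37 °C in aqueous buffer of ionic strength 0.01 M. Cyclization followed at the same time by UV/vis spectrophotometry in thermostated stoppered cuvettes and by C-18 reverse-phase HPLC (MeOH/10 mM phosphate pH 7 mobile phase). Runs lasted 4 h at first, extended to about 4 half-lives when product formed. Pseudo-first-order k_obs was taken from first-order loss of amine peak area.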"}, "[2]": {"assay": "The observed pseudo-first-order rate constant of compound for cyclization reaction at pH 2.4", "how_it_was_run": "as §1"}, "[3]": {"assay": "The observed pseudo-first-order rate constant of compound for cyclization reaction at pH 6.8", "how_it_was_run": "as §1"}, "[4]": {"assay": "The half-life for cyclization reaction at pH 6.8", "how_it_was_run": "as §1"}, "[5]": {"assay": "The observed pseudo-first-order rate constants of compound for cyclization reaction at pH 2.4", "how_it_was_run": "as §1"}}}
{"molecule": "COc1ccc(NC(=O)Cc2ccccc2N)cc1", "values": [{"measurement": "half-life", "setting": "[1]", "value": 260, "unit": "min"}, {"measurement": "K obs", "setting": "[2]", "value": 0.0026, "unit": "min⁻¹"}]}
{"molecule": "Nc1ccccc1CCC(=O)Nc1cnc2ccccc2c1", "values": [{"measurement": "half-life", "setting": "[1]", "value": 32, "unit": "min"}, {"measurement": "K obs", "setting": "[2]", "value": 0.022, "unit": "min⁻¹"}]}
{"molecule": "CC(=O)c1ccc(NC(=O)C(C)(C)c2ccccc2N)cc1", "values": [{"measurement": "K obs", "setting": "[3]", "value": 0.02, "unit": "min⁻¹"}, {"measurement": "T1/2", "setting": "[1]", "value": 0.033, "unit": "min"}, {"measurement": "K obs", "setting": "[2]", "value": 21, "unit": "min⁻¹"}, {"measurement": "half-life", "setting": "[4]", "value": 35, "unit": "min"}]}
{"molecule": "COc1ccc(N(C)C(=O)C(C)(C)c2ccccc2N)cc1", "values": [{"measurement": "K obs", "setting": "[3]", "value": 0.0009, "unit": "min⁻¹"}, {"measurement": "half-life", "setting": "[1]", "value": 0.28, "unit": "min"}, {"measurement": "K obs", "setting": "[2]", "value": 2.5, "unit": "min⁻¹"}, {"measurement": "half-life", "setting": "[4]", "value": 800, "unit": "min"}]}
{"molecule": "COc1ccc(NC(=O)C(C)(C)c2ncccc2N)cc1", "values": [{"measurement": "K obs", "setting": "[3]", "value": 0.0013, "unit": "min⁻¹"}, {"measurement": "half-life", "setting": "[1]", "value": 8.9, "unit": "min"}, {"measurement": "K obs", "setting": "[2]", "value": 0.078, "unit": "min⁻¹"}, {"measurement": "half-life", "setting": "[4]", "value": 530, "unit": "min"}]}
{"molecule": "COc1ccc(NC(=O)C(C)(C)c2cc(C(=O)NCCN(C)C)ccc2N)cc1", "values": [{"measurement": "K obs", "setting": "[3]", "value": 0.0009, "unit": "min⁻¹"}, {"measurement": "half-life", "setting": "[1]", "value": 0.27, "unit": "min"}, {"measurement": "K obs", "setting": "[2]", "value": 2.58, "unit": "min⁻¹"}, {"measurement": "half-life", "setting": "[4]", "value": 770, "unit": "min"}]}
{"molecule": "COc1ccc(NC(=O)c2c(C)nn(-c3ccccc3)c2-c2ccccc2N)cc1", "values": [{"measurement": "half-life", "setting": "[1]", "value": 36, "unit": "min"}, {"measurement": "K obs", "setting": "[2]", "value": 0.019, "unit": "min⁻¹"}]}
{"molecule": "COc1ccc(NC(=O)[C@@H]2CCCN2C(=O)c2ccccc2N)cc1", "values": [{"measurement": "half-life", "setting": "[1]", "value": 74, "unit": "min"}, {"measurement": "K obs", "setting": "[2]", "value": 0.0094, "unit": "min⁻¹"}]}
{"molecule": "COc1ccc(NC(=O)C(C)c2ccccc2N)cc1", "note": "(stereo not given)", "values": [{"measurement": "half-life", "setting": "[1]", "value": 16, "unit": "min"}, {"measurement": "K obs", "setting": "[2]", "value": 0.043, "unit": "min⁻¹"}]}
{"molecule": "CC(C)(C(=O)Nc1ccccc1)c1ccccc1N", "values": [{"measurement": "K obs", "setting": "[3]", "value": 0.02, "unit": "min⁻¹"}, {"measurement": "T1/2", "setting": "[1]", "value": 0.033, "unit": "min"}, {"measurement": "K obs", "setting": "[2]", "value": 21, "unit": "min⁻¹"}, {"measurement": "half-life", "setting": "[4]", "value": 35, "unit": "min"}]}
{"molecule": "CCC(CC)(C(=O)Nc1ccc(OC)cc1)c1ccccc1N", "values": [{"measurement": "K obs", "setting": "[3]", "value": 0.028, "unit": "min⁻¹"}, {"measurement": "half-life", "setting": "[1]", "value": 0.43, "unit": "min"}, {"measurement": "K obs", "setting": "[2]", "value": 1.64, "unit": "min⁻¹"}, {"measurement": "half-life", "setting": "[4]", "value": 250, "unit": "min"}]}
{"molecule": "COc1ccc(NC(=O)C(C)(C)c2ccccc2N)cc1", "values": [{"measurement": "K obs", "setting": "[3]", "value": 0.0096, "unit": "min⁻¹"}, {"measurement": "T1/2", "setting": "[1]", "value": 0.07, "unit": "min"}, {"measurement": "K obs", "setting": "[2]", "value": 10, "unit": "min⁻¹"}, {"measurement": "half-life", "setting": "[4]", "value": 72, "unit": "min"}]}
{"molecule": "Nc1ccccc1CC(=O)Nc1cnc2ccccc2c1", "values": [{"measurement": "half-life", "setting": "[1]", "value": 87, "unit": "min"}, {"measurement": "K obs", "setting": "[5]", "value": 0.008, "unit": "min⁻¹"}]}
{"molecule": "COc1ccc(NC(=O)CS(=O)(=O)c2c(C)cccc2N)cc1", "values": [{"measurement": "half-life", "setting": "[1]", "value": 1700, "unit": "min"}, {"measurement": "K obs", "setting": "[2]", "value": 0.0004, "unit": "min⁻¹"}]}
{"molecule": "COc1ccc(NC(=O)Cn2ncc3cccc(N)c32)cc1", "values": [{"measurement": "half-life", "setting": "[1]", "value": 83, "unit": "min"}, {"measurement": "K obs", "setting": "[2]", "value": 0.0084, "unit": "min⁻¹"}]}
{"molecule": "COc1ccc(NC(=O)CCc2ccccc2N)cc1", "values": [{"measurement": "half-life", "setting": "[1]", "value": 58, "unit": "min"}, {"measurement": "K obs", "setting": "[2]", "value": 0.012, "unit": "min⁻¹"}]}
{"molecule": "COc1ccc(NC(=O)c2cccc3cccc(N)c23)cc1", "values": [{"measurement": "half-life", "setting": "[1]", "value": 6.3, "unit": "min"}, {"measurement": "K obs", "setting": "[5]", "value": 0.11, "unit": "min⁻¹"}]}
{"molecule": "CN(C)c1ccc(NC(=O)C(C)(C)c2ccccc2N)cc1", "values": [{"measurement": "K obs", "setting": "[3]", "value": 0.0097, "unit": "min⁻¹"}, {"measurement": "half-life", "setting": "[4]", "value": 71, "unit": "min"}]}
